Data set [1] relates to Japanese patients with type 1 diabetes. The data set is described as follows: Safety assessments. It counts as in vivo, human. The settings on record: Japanese T1D patients; 0.2 U/kg single s.c. dose. The essentials: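 Monitored through screening, two single 0.2 U/kg subcutaneous dosing visits and follow-up 7–21 days after second dose. Covered adverse events, injection site reactions, hypoglycemia, safety laboratory parameters, vital signs, physical examination and ECG. Hypoglycemia counted as confirmed if severe (third-party assistance) or plasma glucose <3.1 mmol/L. Summary statistics covered all patients receiving at least one dose.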

A short description of data set [2]: Pharmacokinetics: free serum IAsp concentration. The conditions noted are these: Japanese T1D patients; 0.2 U/kg single s.c. dose; least squares mean. It counts as in vivo, human (Japanese patients with type 1 diabetes). A digest of the protocol:
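Randomized, double-blind crossover with 3–12 days between dosing visits. After an overnight fast, patients received 0.2 U/kg subcutaneously into the lower abdominal wall. A euglycemic clamp held BG at 5.5 mmol/L, with sampling from 10 min pre-dose to 12 h post-dose. Free serum IAsp (PEG-precipitated) was measured by validated ELISA (LLOQ 10 pmol/L). Times were taken from raw individual profiles and analysed by linear mixed model.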

Data on one substance can be found in paper PMC5835461 (Journal of Diabetes Investigation, 2017).

For the substance insulin aspart [IAsp], in data set [1], the “Confirmed hypoglycemic episodes or injection site reactions” value is “No confirmed hypoglycemic episodes or injection site reactions”, the Serious adverse events result is on record as “no serious adverse events” and the Tolerability entry is “well tolerated”. Besides, in data set [2], the “t Early 50% Cmax” value was determined as 29.3 min and the t max was 1.14 h.
